Data published in PubChem BioAssay.
Calls of active or inactive are those of the source.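 How the source made its calls, unless noted: active means NADPH fluorescence slope more negative than the mean of all samples by about 3 SD, 99.7% confidence; inactive means the rest.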

How the values were obtained:
[1] = inhibitors of TNFa-induced NFkB p65 translocation, primary screen, imaging, HUVEC, MLSMR starter and 10KST1 sets (AID 438;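 active means inhibition above 20% together with a positive visual image hit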;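 further: compound added about 3h40 before a 20 min TNFalpha stimulation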;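 on inhibition: signal is the nuclear over cytoplasmic p65 intensity ratio per well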); conditions: HUVEC TNFa-induced p65 nuclear translocation; cell count: measured here: nuclei count (cytotoxicity indicator), at 2.08 µM; inhibition: at 2 µM, stronger effect = higher value, 0% TNFa-plus-vehicle, 100% no-TNFa wells
[2] = inhibitors of mutant huntingtin aggregation, primary screen, imaging, exon1htt(103Q)mCFP cells, high-content imaging (AID 483;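 active means visual image review flags a hit and inhibition of aggregation exceeds 20%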;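 further: compound exposure lasted 3 days before fixation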;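 on nuclei count: percent of the per-plate median nuclei count of sample wells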); conditions: exon1htt(103Q)mCFP cell line, aggregate imaging, at 2 µM; inhibition of aggregation: stronger effect = higher value; nuclei count: measured here: cell count, toxicity
[3] = inhibitors of E-selectin induction by TNFa, primary screen, imaging, HUVEC, immunofluorescence, MLSMR starter and 10KST1 sets (AID 487;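 active means visually confirmed hit in the image check and inhibition above 20%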;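 on inhibition: signal is fraction of cell area covered by stained E-selectin grains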;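 on nuclei count: 100% = median nuclei count of all wells on the same plate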); conditions: HUVEC TNFalpha-induced E-selectin immunofluorescence imaging, at 2 µM; inhibition: stronger effect = higher value; nuclei count: measured here: cell number, toxicity
[4] = target: Voltage-gated potassium channel subunit beta-2 (Rattus norvegicus) (UniProt P62483); test: KvBeta enzyme negative modulators, primary screen, biochemical, NADPH fluorescence (AID 622;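 active means fluorescence slope higher than the sample average by over 3 SD, cut at about -0.22 in these data, passing the limit was not always enough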;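 further: slope of raw intensity against log time taken from 70 to 1610 s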); conditions: recombinant KvBeta, 4-cyanobenzaldehyde reduction, at 10 µM, stronger effect = higher value
Chain of Voltage-gated potassium channel subunit beta-2 (Rattus norvegicus) (P62483 whole entry, looked up): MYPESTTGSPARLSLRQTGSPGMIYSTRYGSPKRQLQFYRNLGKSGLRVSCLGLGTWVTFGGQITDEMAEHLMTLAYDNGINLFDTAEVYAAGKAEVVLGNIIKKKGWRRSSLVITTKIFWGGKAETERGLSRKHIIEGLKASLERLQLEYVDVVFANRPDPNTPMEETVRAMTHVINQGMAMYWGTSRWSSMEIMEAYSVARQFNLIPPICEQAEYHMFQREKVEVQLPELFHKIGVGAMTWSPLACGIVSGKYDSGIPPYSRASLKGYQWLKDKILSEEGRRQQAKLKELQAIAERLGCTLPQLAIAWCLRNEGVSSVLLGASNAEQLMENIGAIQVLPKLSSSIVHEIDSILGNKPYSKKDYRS

[5] = target: Voltage-gated potassium channel subunit beta-2 (Rattus norvegicus) (UniProt P62483); test: KvBeta positive modulators, primary screen, biochemical, NADPH fluorescence (AID 623); conditions: Recombinant KvBeta, NADPH fluorescence decrease slope, 10 min; at 10 µM; stronger effect = lower value;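 further: fluorescence intensity change per second fitted from 20 to 320 s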
[6] = target: Muscarinic acetylcholine receptor M4 (Homo sapiens) (UniProt P08173); test: compounds altering M4/GIRK thallium flux, either direction, primary screen, M4 allosteric agonist project, cell-based, HEK293 M4/GIRK, BTC-AM (AID 625;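 active means fluorescence slope after compound addition differing from the mean of all tested samples at 99.7% confidence, mostly higher but some lower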;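 further: thallium influx through GIRK channels coupled to M4 in HEK293 cells with BTC-AM dye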); conditions: at 10 µM, actives lie on both sides
Chain of Muscarinic acetylcholine receptor M4 (Homo sapiens) (P08173 whole entry, looked up): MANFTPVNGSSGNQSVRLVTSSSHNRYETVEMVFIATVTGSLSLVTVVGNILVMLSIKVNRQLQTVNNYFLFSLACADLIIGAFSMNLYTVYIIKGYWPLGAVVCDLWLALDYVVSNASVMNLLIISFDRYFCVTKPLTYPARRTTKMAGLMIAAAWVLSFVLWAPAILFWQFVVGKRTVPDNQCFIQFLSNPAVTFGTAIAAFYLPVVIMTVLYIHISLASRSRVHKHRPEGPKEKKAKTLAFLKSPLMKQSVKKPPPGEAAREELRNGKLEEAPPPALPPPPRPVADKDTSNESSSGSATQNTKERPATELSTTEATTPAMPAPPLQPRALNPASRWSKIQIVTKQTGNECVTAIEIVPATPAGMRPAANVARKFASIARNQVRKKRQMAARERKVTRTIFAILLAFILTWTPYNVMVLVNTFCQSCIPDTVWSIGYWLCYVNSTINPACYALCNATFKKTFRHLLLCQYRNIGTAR
Outline: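 System: HEK293 cells with M4 receptor and GIRK channels | Incubation: Cells overnight at 37 °C, BTC-AM loading 1 h, reads 2 min total | Technique: Kinetic BTC-AM fluorescence sampled at 1 Hz, 10 s pre-addition baseline | Measure: Post-addition slope, 15–24 s, of baseline-normalized fluorescence | Control set: Carbachol positive, DMSO negative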

[7] = inhibitors of Sendai virus-induced IRF3 signaling, primary screen, TLR/RLR signaling modifier project, cell-based, Sendai virus stimulus, luciferase, 10K MLSCN set (AID 602276;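 active means inhibition at or above 50% at 10 µM; inactive means inhibition below 50%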;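 further: firefly luciferase from ISG56 promoter only with Renilla not read in this screen; 0% = Sendai virus plus DMSO and 100% = medium plus DMSO without virus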); conditions: HEK293 RL24 IRF3 luciferase reporter, at 10 µM, stronger effect = higher value
[8] = inhibitors of poly I:C-induced TLR3 signaling, primary screen, cell-based, poly I:C stimulus, luciferase, 10K MLSCN set (AID 602277;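 active means inhibition of the reporter signal at or above 50%; inactive means inhibition below 50%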); conditions: HEK293-TLR3 RL24 IRF3 luciferase reporter, at 10 µM, stronger effect = higher value

Structure (SMILES) | cell count [1] | inhibition [1] | inhibition of aggregation [2] | nuclei count [2] [%] | inhibition [3] | nuclei count [3] [%] | fluorescence slope [4] | NADPH fluorescence slope [5] | fluorescence slope [6] | inhibition [7] | inhibition [8]
Cc1ccc2nc(SCC(=O)NCc3ccco3)c(C#N)cc2c1 | 388 | -4.7% (inactive) | 17.5% (inactive) | 100 | 1.8% (inactive) | 99.6 | -0.592 (inactive) | 1.6e-05 (inactive) | 0.00711 (inactive) | -4.71% (inactive) | -2.98% (inactive)
O=C(NC12CC3CC(CC(C3)C1)C2)C1CCCN1C(=O)NC1CCCCC1 (centres undefined) | 559 | -1.3% (inactive) | 15.8% (inactive) | 96.2 | -17.6% (inactive) | 110 | -0.284 (inactive) | -3.2e-05 (inactive) | 0.00682 (inactive) | -2.83% (inactive) | 28.4% (inactive)
O=C(Cn1c(=O)[nH]c2ccsc2c1=O)NC1CCCCCC1 | 468 | -0.7% (inactive) | 19.2% (inactive) | 104 | 13.2% (inactive) | 107 | -0.26 (inactive) | -3.5e-06 (inactive) | 0.0062 (inactive) | 17.6% (inactive) | 9.21% (inactive)
COc1ccc(N2CCN(C(=O)CSc3nnc(Cn4nnc5ccccc54)n3C)CC2)cc1 | 525 | 5.7% (inactive) | -2.8% (inactive) | 103 | -48.7% (inactive) | 101 | -0.578 (inactive) | -2.5e-05 (inactive) | 0.0066 (inactive) | -9.14% (inactive) | -5.63% (inactive)
CCOC(=O)c1c(C)oc2c1c(C=NCc1ccccn1)c(O)c1ccccc12 | 738 | 4.7% (inactive) | 7.3% (inactive) | 84.9 | -112% (inactive) | 124 | -0.322 (inactive) | -2.5e-05 (inactive) | 0.00123 (inactive) | 8.4% (inactive) | 29.2% (inactive)
COC(=O)c1ccccc1NC(=O)Nc1cccs1 | 567 | -11.5% (inactive) | -4.6% (inactive) | 96.1 | -29.5% (inactive) | 110 | -0.425 (inactive) | -9.4e-05 (inactive) | 0.00583 (inactive) | 10.3% (inactive) | 11.6% (inactive)
ON1C2CCCCC2N(O)C1c1c(F)c(F)c(F)c(F)c1F (centres undefined) | 431 | 4.1% (inactive) | -6.9% (inactive) | 105 | -53.7% (inactive) | 102 | -0.546 (inactive) | -2.9e-05 (inactive) | 0.00415 (inactive) | 15.7% (inactive) | 22% (inactive)
O=C(CCn1c(=O)oc2ccccc21)NCCN1CCc2ccccc2C1 | 375 | 7.2% (inactive) | 5.1% (inactive) | 93.1 | -315% (inactive) | 108 | -0.451 (inactive) | -2.5e-05 (inactive) | 0.00577 (inactive) | 15.7% (inactive) | 29.6% (inactive)
Cc1ccc(S(=O)(=O)N[C@@H](C)C(=O)N2CCC(C(=O)N3CCC[C@H]3C(=O)O)CC2)cc1 | 361 | 3.6% (inactive) | -14.8% (inactive) | 102 | -59.3% (inactive) | 129 | -0.406 (inactive) | 7.4e-05 (inactive) | 0.00591 (inactive) | 2.84% (inactive) | 13% (inactive)
COc1ccc(C(CNC(=O)CN2C(=O)NC3(CC(C)CC(C)(C)C3)C2=O)N2CCOCC2)cc1 (centres undefined) | 427 | 8.4% (inactive) | 13.7% (inactive) | 97.7 | -57% (inactive) | 115 | -0.413 (inactive) | 3.8e-05 (inactive) | 0.00559 (inactive) | -2.17% (inactive) | -5.07% (inactive)
CN(C(=O)c1ccncc1)C1CC(C)(C)N(O)C(C)(C)C1 | 344 | 2.8% (inactive) | -9.8% (inactive) | 103 | -67.4% (inactive) | 119 | -0.592 (inactive) | -2.2e-05 (inactive) | 0.00587 (inactive) | -0.539% (inactive) | 8.86% (inactive)
O=c1c2cn[nH]c2nc(SCc2ccc3c(c2)OCCO3)n1-c1ccccc1 | 488 | 15.8% (inactive) | 4.8% (inactive) | 112 | -27.1% (inactive) | 107 | -0.508 (inactive) | 1.3e-05 (inactive) | 0.0074 (inactive) | 7.97% (inactive) | 9.23% (inactive)
CCCc1nn(CCc2ccccn2)c(N)c1CC | 613 | -9.1% (inactive) | 7.2% (inactive) | 105 | -43.2% (inactive) | 140 | -0.372 (inactive) | 5.8e-05 (inactive) | 0.00633 (inactive) | 14.8% (inactive) | 21.5% (inactive)
O=C(c1cccs1)c1cn(CC(=O)N2CCc3ccccc3C2)c2ccccc12 | 785 | -2.9% (inactive) | -15.5% (inactive) | 100 | -137% (inactive) | 123 | -0.519 (inactive) | -3.8e-05 (inactive) | 0.00668 (inactive) | 11.1% (inactive) | 8.88% (inactive)
Cc1ccc(NC2=NC(c3ccccc3)n3c(nc(C)cc3=O)N2)cc1 (centres undefined) | 568 | -5.6% (inactive) | -4.2% (inactive) | 89.6 | -13% (inactive) | 90.9 | -0.529 (inactive) | 3.4e-05 (inactive) | 0.00472 (inactive) | 14.2% (inactive) | 19.7% (inactive)
COc1ccc(N2CCN(C(=O)CN3C(=O)C4CC=CCC4C3=O)CC2)cc1 (centres undefined) | 693 | 9.7% (inactive) | 11% (inactive) | 108 | 55.9% (inactive) | 90.3 | -0.575 (inactive) | 3.5e-05 (inactive) | 0.00533 (inactive) | -11% (inactive) | -14.6% (inactive)
CCSCCC(NC1=CC(=O)CC(C)(C)C1)C(=O)O (centres undefined) | 353 | 9.3% (inactive) | 13.5% (inactive) | 98 | -77.8% (inactive) | 94.9 | -0.566 (inactive) | -6.6e-05 (inactive) | 0.00496 (inactive) | -16.8% (inactive) | 98.7% (active)
O=C(Cn1ccc2ccccc2c1=O)NCCC(=O)N1CCN(C2CCCCC2)CC1 | 510 | -3.8% (inactive) | 10.9% (inactive) | 83.8 | 15.7% (inactive) | 110 | -0.395 (inactive) | 2.2e-05 (inactive) | 0.00596 (inactive) | 9.9% (inactive) | 18.5% (inactive)
O=C1CCCc2c1cc(C(=O)NCc1ccco1)c(=O)n2-c1ccc(Cl)cc1 | 220 | 0.8% (inactive) | 5.3% (inactive) | 91.5 | 37.1% (inactive) | 80 | -0.52 (inactive) | -5.7e-05 (inactive) | 0.0047 (inactive) | 10.8% (inactive) | 3.62% (inactive)
